Assay results pooled from the literature.
Protocols differ between the studies behind these lines.
Target: Homeodomain-interacting protein kinase 1 (HIPK1, Homo sapiens, UniProt Q86Z02)

| Compound | read-out | method | concentration | remaining binding [%] |
| --- | --- | --- | --- | --- |
| COc1cnc(Nc2cccc(S(N)(=O)=O)c2)nc1N1CCN(c2ccccc2)C(=O)C1 | binding | competition with immobilised ligand | 1 µM | 79 |
| C=CC(=O)N1CCC(C(=O)NCC(=O)N2CCN(c3nc(-c4cnc(N)nc4C(F)F)nc(N4CCOCC4)n3)CC2)CC1 | binding | competition with immobilised ligand | 1 µM | 97 |
| Cc1cc(-n2nc(Cc3cc(F)cc(C(F)(F)F)c3)nc2C)ccc1C(N)=O | cell-free assay | competition with immobilised ligand | 1 µM | 92 |
| O=C(c1ccc(Nc2ncc(Cl)c(-c3cc4ccccc4s3)n2)cc1)N1CCC(N2CCCC2)CC1 | binding | competition with immobilised ligand | 1 µM | 1.4 |
| O=C(Nc1c[nH]nc1C(=O)NC1CCNCC1)c1cc(F)cc(F)c1 | binding | competition with immobilised ligand | 1 µM | 33 |
| Cc1c(C(=O)O)cc(-c2ccc(C3CCNCC3)cc2)c2ccc(-c3ccc(C(F)(F)F)cc3)cc12 | binding | competition with immobilised ligand | 1 µM | 100 |
| N[C@@H]1CCN(c2nccc(-c3cnn4ncccc34)n2)C1 | binding |  | 1 µM | 43 |
| CCN1CCN(Cc2ccc(C(=O)Nc3ccc(C)c(Oc4ccc5c(c4)CC(=O)N5)c3)cc2C(F)(F)F)CC1 | binding | competition with immobilised ligand | 1 µM | 83 |
| O=C(NCCCN1CCOCC1)c1ccc(Nc2ncc(Cl)c(-c3ccc(Cl)s3)n2)cc1 | binding | competition with immobilised ligand | 1 µM | 8.7 |
| COc1ccc2c(c1)O[C@@H](c1ccc(OC)c(OC)c1)C[C@H]2NC(=O)C1(c2ccc3c(c2)OC(F)(F)O3)CC1 | cell-free assay | competition with immobilised ligand | 1 µM | 86 |
| CNC(=O)[C@@H]1CC[C@@H](n2c(-c3ccc4cnccc4c3)nc3ccc(C(=O)NCc4cccc(C(N)=O)c4)cc32)C1 | binding | competition with immobilised ligand | 1 µM | 85 |
| CCCCN(CCCC)C(=O)CN1C[C@@H](c2cc(OC)c3c(c2)OCO3)[C@H](C(=O)O)[C@H]1CC(C)(C)CCC | cell-free assay | competition with immobilised ligand | 1 µM | 77.3 |
| C[C@@H]1CCN(c2nccc(-c3cnn4ncccc34)n2)C1 | binding |  | 1 µM | 52 |
| COc1cc(Nc2nccc(-c3cnn4nc(OC)ccc34)n2)cc(C(F)(F)F)c1 | binding | competition with immobilised ligand | 1 µM | 31 |
| CN(CCCC(F)(F)F)c1nccc(-c2cnn3ncccc23)n1 | binding |  | 1 µM | 70 |
| C[C@H](NC(=O)c1cnc2n1[C@](C)(Cc1ccc(C#N)cc1)C(=O)N2c1cc(Cl)c(F)c(Cl)c1)C(=O)NC1(c2ccccn2)CC1 | cell-free assay | competition with immobilised ligand | 1 µM | 97 |
| C[C@@H](c1ccc(-n2cnc3c(N)ncnc32)cc1)N1CCc2nn(C)c(Cc3ccccc3)c2C1=O | binding | competition with immobilised ligand | 0.1 µM | 91 |
| COc1ccnn2ncc(-c3ccnc(N(C)C)n3)c12 | binding |  | 1 µM | 55 |
| COc1ccc2cc(OCC3(C(=O)O)CN(C(=O)c4ccc(F)cc4)C3)ccc2c1 | cell-free assay | competition with immobilised ligand | 1 µM | 100 |
| O=C(c1ccc(Nc2nccc(-c3cc4ccccc4s3)n2)cc1)N1CCC(N2CCCC2)CC1 | binding | competition with immobilised ligand | 1 µM | 13 |
| c1cnn2ncc(-c3ccnc(N4CCC45COC5)n3)c2c1 | binding |  | 1 µM | 29 |
